In ChEMBL document CHEMBL1772947, “Discovery and optimization of a novel, selective and brain penetrant M1 positive allosteric modulator (PAM): the development of ML169, an MLPCN probe” (Bioorg Med Chem Lett, 2011):
Calls of active or inactive are those of the source. The rule behind the calls is not given here.

Columns and labels:
[1] = target: T1, Muscarinic acetylcholine receptor M1 (Rattus norvegicus) (UniProt P08482); experiment: Allosteric modulation at rat M1 receptor expressed in CHO cells by calcium mobilization assay relative to acetylcholine; assay type: functional, cell-based; parameters: concentration or dose not given beside the values
T1 sequence (whole entry): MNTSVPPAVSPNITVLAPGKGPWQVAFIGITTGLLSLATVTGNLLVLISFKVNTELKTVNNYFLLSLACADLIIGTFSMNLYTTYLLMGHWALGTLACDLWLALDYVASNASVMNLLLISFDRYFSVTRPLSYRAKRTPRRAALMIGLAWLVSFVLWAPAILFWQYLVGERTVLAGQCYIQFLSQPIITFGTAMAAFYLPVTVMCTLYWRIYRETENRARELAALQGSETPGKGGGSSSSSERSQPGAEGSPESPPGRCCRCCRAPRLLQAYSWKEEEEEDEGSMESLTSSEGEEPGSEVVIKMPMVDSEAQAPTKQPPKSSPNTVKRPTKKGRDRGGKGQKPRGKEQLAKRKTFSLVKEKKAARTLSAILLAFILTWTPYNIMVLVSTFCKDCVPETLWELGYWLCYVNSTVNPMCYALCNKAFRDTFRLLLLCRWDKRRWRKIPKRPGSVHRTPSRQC

[2] = target: T2, Muscarinic acetylcholine receptor M1 (Rattus norvegicus, UniProt P08482); experiment: Allosteric modulation at rat M1 receptor expressed in CHO cells by calcium mobilization assay; assay type: functional, cell-based
T2 sequence (P08482 whole entry): T1 sequence (whole entry)

[3] = target: T1, Muscarinic acetylcholine receptor M1 (Rattus norvegicus); experiment: Agonist activity at rat M1 receptor expressed in CHO cells assessed as leftward shift in Ach response at 30 uM by calcium mobilization assay; assay type: functional, cell-based
[4] = target: T3, Muscarinic acetylcholine receptor M2 (Homo sapiens, UniProt P08172); experiment: Agonist activity at M2 receptor; assay type: functional
T3 sequence (P08172 whole entry): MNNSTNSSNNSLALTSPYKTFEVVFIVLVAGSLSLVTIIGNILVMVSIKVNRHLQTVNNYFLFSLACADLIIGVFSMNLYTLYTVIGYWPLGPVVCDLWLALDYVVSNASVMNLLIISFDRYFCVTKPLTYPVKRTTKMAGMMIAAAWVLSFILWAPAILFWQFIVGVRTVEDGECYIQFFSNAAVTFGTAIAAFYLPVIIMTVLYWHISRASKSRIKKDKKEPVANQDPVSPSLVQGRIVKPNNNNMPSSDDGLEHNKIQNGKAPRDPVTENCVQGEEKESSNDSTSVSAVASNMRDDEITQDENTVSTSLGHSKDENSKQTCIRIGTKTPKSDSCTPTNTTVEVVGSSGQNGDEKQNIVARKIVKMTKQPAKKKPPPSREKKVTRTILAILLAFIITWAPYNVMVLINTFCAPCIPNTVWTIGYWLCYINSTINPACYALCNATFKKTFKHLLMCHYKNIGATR

[5] = target: T4, Muscarinic acetylcholine receptor M3 (Homo sapiens, UniProt P20309); experiment: Agonist activity at M3 receptor; assay type: functional
Target sequence in this assay (P20309 whole entry): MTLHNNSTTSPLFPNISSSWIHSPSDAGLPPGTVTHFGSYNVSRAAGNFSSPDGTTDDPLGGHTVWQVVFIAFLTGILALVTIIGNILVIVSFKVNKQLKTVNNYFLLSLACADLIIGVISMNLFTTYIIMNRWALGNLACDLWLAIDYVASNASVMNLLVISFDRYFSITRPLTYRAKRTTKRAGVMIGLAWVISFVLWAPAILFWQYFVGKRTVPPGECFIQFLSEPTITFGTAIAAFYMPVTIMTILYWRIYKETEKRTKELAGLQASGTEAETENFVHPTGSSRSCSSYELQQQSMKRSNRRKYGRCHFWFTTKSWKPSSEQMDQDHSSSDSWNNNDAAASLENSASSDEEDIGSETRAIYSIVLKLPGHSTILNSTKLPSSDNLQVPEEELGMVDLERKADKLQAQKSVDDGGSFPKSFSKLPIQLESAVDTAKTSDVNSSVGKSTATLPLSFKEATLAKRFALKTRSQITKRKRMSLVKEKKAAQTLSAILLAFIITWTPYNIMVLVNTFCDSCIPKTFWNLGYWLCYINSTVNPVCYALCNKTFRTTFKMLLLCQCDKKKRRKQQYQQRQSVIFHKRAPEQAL

[6] = target: T5, Muscarinic acetylcholine receptor M4 (Homo sapiens, UniProt P08173); experiment: Agonist activity at M4 receptor; assay type: functional
T5 sequence (P08173 whole entry): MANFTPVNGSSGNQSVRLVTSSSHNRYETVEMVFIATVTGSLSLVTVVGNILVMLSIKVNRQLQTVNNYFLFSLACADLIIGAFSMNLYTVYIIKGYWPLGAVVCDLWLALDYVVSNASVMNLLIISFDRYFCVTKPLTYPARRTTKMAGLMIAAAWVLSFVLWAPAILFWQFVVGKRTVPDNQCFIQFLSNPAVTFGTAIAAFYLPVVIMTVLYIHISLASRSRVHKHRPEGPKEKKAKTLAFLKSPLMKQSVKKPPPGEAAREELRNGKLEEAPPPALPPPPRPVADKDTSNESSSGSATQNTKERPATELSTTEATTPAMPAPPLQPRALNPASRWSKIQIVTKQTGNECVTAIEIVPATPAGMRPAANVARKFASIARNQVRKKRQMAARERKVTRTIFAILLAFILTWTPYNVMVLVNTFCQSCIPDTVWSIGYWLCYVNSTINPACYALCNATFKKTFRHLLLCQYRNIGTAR

[7] = target: T6, Muscarinic acetylcholine receptor M5 (Homo sapiens, UniProt P08912); experiment: Agonist activity at M5 receptor; assay type: functional
T6 sequence (P08912 whole entry): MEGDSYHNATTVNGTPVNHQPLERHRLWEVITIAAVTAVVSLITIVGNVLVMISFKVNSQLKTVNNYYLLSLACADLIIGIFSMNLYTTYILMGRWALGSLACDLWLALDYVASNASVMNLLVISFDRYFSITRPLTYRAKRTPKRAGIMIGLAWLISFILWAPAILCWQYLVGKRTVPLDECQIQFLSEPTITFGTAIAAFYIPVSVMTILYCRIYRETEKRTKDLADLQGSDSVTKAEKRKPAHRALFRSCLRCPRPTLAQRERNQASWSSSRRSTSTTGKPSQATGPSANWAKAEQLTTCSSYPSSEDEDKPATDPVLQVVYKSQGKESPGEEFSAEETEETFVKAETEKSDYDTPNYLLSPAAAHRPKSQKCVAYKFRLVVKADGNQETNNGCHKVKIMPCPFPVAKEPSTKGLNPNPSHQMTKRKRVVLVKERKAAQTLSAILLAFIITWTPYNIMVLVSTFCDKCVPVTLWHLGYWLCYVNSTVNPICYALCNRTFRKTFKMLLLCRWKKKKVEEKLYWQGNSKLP

[8] = Ratio of AUC in brain to plasma in rat at 10 mg/kg, ip after 1 hr; assay type: ADME, organism-based; parameters: dose 10 mg/kg, route intraperitoneal; settings: brain and plasma
[9] = target: T7, Muscarinic acetylcholine receptor M5 (Homo sapiens) (UniProt P08912); experiment: Orthosteric binding affinity to M5 receptor at 10 uM by radioligand binding assay
T7 sequence (whole entry): T6 sequence (P08912 whole entry)
How it was run: (§1)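 Radioligand binding panel of 68 GPCRs, ion channels and transporters (Lead Profile screen, run externally), compound tested at 10 μM; read-out as percent activity at each target.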

[10] = target: T8, Muscarinic acetylcholine receptor M4 (Homo sapiens) (UniProt P08173); experiment: Orthosteric binding affinity to M4 receptor at 10 uM by radioligand binding assay; how it was run: as §1
T8 sequence (whole entry): T5 sequence (P08173 whole entry)

[11] = target: T4, Muscarinic acetylcholine receptor M3; experiment: Orthosteric binding affinity to M3 receptor at 10 uM by radioligand binding assay; how it was run: as §1
Target sequence in this assay (P20309 whole entry, looked up): as the sequence (P20309 whole entry) above

[12] = target: T9, Muscarinic acetylcholine receptor M2 (Homo sapiens) (UniProt P08172); experiment: Orthosteric binding affinity to M2 receptor at 10 uM by radioligand binding assay; how it was run: as §1
T9 sequence (whole entry): T3 sequence (P08172 whole entry)

[13] = target: T1, Muscarinic acetylcholine receptor M1 (Rattus norvegicus); experiment: Orthosteric binding affinity to rat M1 receptor at 10 uM by radioligand binding assay; how it was run: as §1
[14] = Binding affinity to Sodium channel site 2 at 10 uM by radioligand binding assay; how it was run: as §1
[15] = target: Sodium-dependent dopamine transporter (Homo sapiens) (UniProt Q01959); experiment: Binding affinity to DAT at 10 uM by radioligand binding assay; how it was run: as §1
Sodium-dependent dopamine transporter (Homo sapiens), sequence (Q01959 whole entry): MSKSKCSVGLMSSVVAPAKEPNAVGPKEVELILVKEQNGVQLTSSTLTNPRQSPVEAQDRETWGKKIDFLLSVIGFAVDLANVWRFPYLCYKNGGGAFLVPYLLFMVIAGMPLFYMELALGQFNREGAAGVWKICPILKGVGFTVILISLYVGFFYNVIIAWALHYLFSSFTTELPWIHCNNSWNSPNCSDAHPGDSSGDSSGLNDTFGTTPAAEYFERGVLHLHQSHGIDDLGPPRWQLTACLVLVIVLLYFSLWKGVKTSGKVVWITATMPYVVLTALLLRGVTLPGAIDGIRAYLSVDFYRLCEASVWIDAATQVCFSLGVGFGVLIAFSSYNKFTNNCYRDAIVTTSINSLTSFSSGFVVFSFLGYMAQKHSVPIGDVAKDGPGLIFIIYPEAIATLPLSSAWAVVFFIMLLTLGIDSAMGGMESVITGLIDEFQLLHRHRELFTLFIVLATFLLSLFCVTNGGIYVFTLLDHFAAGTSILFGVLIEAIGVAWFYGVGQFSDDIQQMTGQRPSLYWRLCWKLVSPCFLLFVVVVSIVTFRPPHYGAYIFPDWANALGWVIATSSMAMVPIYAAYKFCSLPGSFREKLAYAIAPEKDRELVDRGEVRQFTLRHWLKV

| Compound | Activity [1] [%] | EC50 [2] [µM] | other results |
| --- | --- | --- | --- |
| COc1cccc(Cn2cc(S(=O)(=O)CC(=O)Nc3cc(C)on3)c3ccccc32)c1 | 79 |  |  |
| Cc1cc(NC(=O)CS(=O)(=O)c2cn(Cc3cccc(Br)c3)c3ccccc23)no1 | 91 |  |  |
| Cc1cc(NC(=O)CS(=O)(=O)c2cn(Cc3cccc(-c4cn[nH]c4)c3)c3cc(F)cc(F)c23)no1 | 102 |  | fold change (FC) [3]: 98 |
| Cc1cc(NC(=O)CS(=O)(=O)c2cn(Cc3cccc(Br)c3)c3cc(F)cc(F)c23)no1 | 103 |  |  |
| Cc1cc(NC(=O)CS(=O)(=O)c2cn(Cc3cc(Br)ccc3F)c3ccccc23)no1 | 84 |  | Kp at 1 h [8]: 0.32; Activity [9]: inactive; Activity [10]: inactive; Activity [11]: inactive; Activity [12]: inactive; Activity [13]: inactive; Activity [14]: 83%; Activity [15]: 83%; fold change (FC) [3]: 49 |
| Cc1cc(NC(=O)CS(=O)(=O)c2cn(Cc3cccc(-c4cn[nH]c4)c3)c3ccccc23)no1 | 90 |  |  |
| Cc1cc(NC(=O)CS(=O)(=O)c2cn(Cc3cccc(Cl)c3)c3ccccc23)no1 | 96 |  |  |
| Cc1cc(NC(=O)CS(=O)(=O)c2cn(Cc3cccc(Cl)c3F)c3ccccc23)no1 | 56 |  |  |
| COc1ccccc1Cn1cc(S(=O)(=O)CC(=O)Nc2cc(C)on2)c2ccccc21 |  | > 10 |  |
| Cn1cc(-c2ccc(CN3C(=O)C(=O)c4ccccc43)c(F)c2)cn1 |  |  | Kp at 1 h [8]: 0.1 |
| Cc1cc(NC(=O)CS(=O)(=O)c2cn(Cc3cccc(-c4ccc(N5CCCC5)nc4)c3)c3ccccc23)no1 |  | > 10 |  |
| Cc1cc(NC(=O)CS(=O)(=O)c2cn(Cc3cc(Br)cc(Br)c3)c3ccccc23)no1 |  | > 10 |  |
| Cc1cc(NC(=O)CS(=O)(=O)c2cn(Cc3ccc(F)c(-c4cn[nH]c4)c3)c3ccccc23)no1 |  | > 10 |  |
| Cc1cc(NC(=O)CS(=O)(=O)c2cn(Cc3ccc(F)cc3Br)c3ccccc23)no1 |  | > 10 |  |
| Cc1cc(NC(=O)CS(=O)(=O)c2cn(Cc3ccc(OC(F)(F)F)cc3)c3ccccc23)no1 |  | > 10 |  |

Second part, led by results:

| Activity [1] [%] | EC50 [2] [µM] | Compound | other results |
| --- | --- | --- | --- |
|  | > 10 | COc1ccc(Cn2cc(S(=O)(=O)CC(=O)Nc3cc(C)on3)c3ccccc32)cc1 |  |
|  | > 10 | Cc1cc(NC(=O)CS(=O)(=O)c2cn(Cc3ccc(Cl)cc3)c3ccccc23)no1 |  |
|  | > 10 | Cc1cc(NC(=O)CS(=O)(=O)c2cn(Cc3cccc(-c4ccc(Cl)nc4)c3)c3ccccc23)no1 |  |
|  | 9.71 | Cc1cc(NC(=O)CS(=O)(=O)c2cn(Cc3ccccc3Cl)c3ccccc23)no1 | EC50 [4]: > 30 µM; EC50 [5]: > 30 µM; EC50 [6]: > 30 µM; EC50 [7]: > 30 µM |
| 103 | 4.4 | Cc1cc(NC(=O)CS(=O)(=O)c2cn(Cc3cccc(-c4cn[nH]c4)c3F)c3ccccc23)no1 |  |
| 96 | 3.07 | Cc1cc(NC(=O)CS(=O)(=O)c2cn(Cc3cc(-c4cn[nH]c4)ccc3F)c3ccccc23)no1 |  |
|  | > 10 | CCC(C)n1cc(-c2cccc(Cn3cc(S(=O)(=O)CC(=O)Nc4cc(C)on4)c4ccccc43)c2)cn1 (configuration not stated) |  |
|  | > 10 | Cc1cc(NC(=O)CS(=O)(=O)c2cn(Cc3cccc(-c4ccc(N5CCOCC5)nc4)c3)c3ccccc23)no1 |  |
|  | > 10 | Cc1cc(NC(=O)CS(=O)(=O)c2cn(Cc3ccc(F)c(Cl)c3)c3ccccc23)no1 |  |
|  | > 10 | Cc1cc(NC(=O)CS(=O)(=O)c2cn(Cc3ccc(F)c(Br)c3)c3ccccc23)no1 |  |
|  | > 10 | Cc1cc(NC(=O)CS(=O)(=O)c2cn(Cc3cccc(-c4ccc(N5CCNCC5)nc4)c3)c3ccccc23)no1 |  |
|  | > 10 | Cc1cc(NC(=O)CS(=O)(=O)c2cn(Cc3ccc(C(F)(F)F)cc3)c3ccccc23)no1 |  |
|  | > 10 | Cc1cc(NC(=O)CS(=O)(=O)c2cn(Cc3cccc(C#N)c3)c3ccccc23)no1 |  |
|  | > 10 | Cc1cc(NC(=O)CS(=O)(=O)c2cn(Cc3ccccc3F)c3ccccc23)no1 |  |
|  | > 10 | Cc1cc(NC(=O)CS(=O)(=O)c2cn(Cc3cccc(C(F)(F)F)c3)c3ccccc23)no1 |  |
|  | > 10 | Cc1cc(NC(=O)CS(=O)(=O)c2cn(Cc3ccc(Cl)c(Cl)c3)c3ccccc23)no1 |  |
| 102 | 3.21 | Cc1cc(NC(=O)CS(=O)(=O)c2cn(Cc3cccc(-c4cnn(C)c4)c3)c3ccccc23)no1 |  |
|  | > 10 | Cc1cc(NC(=O)CS(=O)(=O)c2cn(Cc3cccc(-c4ccccc4)c3)c3ccccc23)no1 |  |
|  | > 10 | Cc1cc(NC(=O)CS(=O)(=O)c2cn(Cc3cccc(Br)c3F)c3ccccc23)no1 |  |
|  | > 10 | Cc1cc(NC(=O)CS(=O)(=O)c2cn(Cc3ccc(F)cc3F)c3ccccc23)no1 |  |
